Screens as filed in PubChem.
ERp5 block = blocks human ERp5 reductase activity on insulin; AID 651711; hit rate 0.05% among 350,000; inhibition, % at 9.99 µM; ERp5 insulin aggregation, absorbance 650 nm, 90 min;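 active = mean replicate inhibition above about 25%, with every replicate also reaching it, limit read from the data, passing the limit was not always enough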
Ecoli rRNA inh = inhibitors of bacterial rRNA selective over humanized ribosomes. GFP signal change (wild-type ribosome), % (no concentration beside the values). AID 720706. hit rate 1.6% among 350,000. E. coli WT GFP vs humanized-ribosome RFP mutants, fluorescence, 24 h; active compounds read low; DMSO median 0, no signal -100;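 active = significant combined selectivity score with lowered wild-type GFP, culture density cut under 30%, mutant RFP and density less affected; inactive = any of these conditions unmet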
Env fusion inh = blocks HIV Env-driven cell-cell fusion | HeLa-JRFL Env/CEM21 cell fusion, luciferase | inhibition, % at 12.3 µM | hit rate 1.1% among 360,000 | AID 651610;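 active = mean replicate inhibition score of at least 50 and every replicate individually at or above 50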;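 also: 0% = plate neutral controls and 100% = maraviroc near 300 nM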
PDI inh = blocks human protein disulfide isomerase activity. P07237. PDI insulin aggregation turbidity, A650, 90 min. inhibition, % at 10 µM. hit rate 0.052% among 350,000;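 active = mean inhibition across replicates of 30% or more, whatever share of single replicates reach that level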
Target sequence (P07237 whole entry, looked up): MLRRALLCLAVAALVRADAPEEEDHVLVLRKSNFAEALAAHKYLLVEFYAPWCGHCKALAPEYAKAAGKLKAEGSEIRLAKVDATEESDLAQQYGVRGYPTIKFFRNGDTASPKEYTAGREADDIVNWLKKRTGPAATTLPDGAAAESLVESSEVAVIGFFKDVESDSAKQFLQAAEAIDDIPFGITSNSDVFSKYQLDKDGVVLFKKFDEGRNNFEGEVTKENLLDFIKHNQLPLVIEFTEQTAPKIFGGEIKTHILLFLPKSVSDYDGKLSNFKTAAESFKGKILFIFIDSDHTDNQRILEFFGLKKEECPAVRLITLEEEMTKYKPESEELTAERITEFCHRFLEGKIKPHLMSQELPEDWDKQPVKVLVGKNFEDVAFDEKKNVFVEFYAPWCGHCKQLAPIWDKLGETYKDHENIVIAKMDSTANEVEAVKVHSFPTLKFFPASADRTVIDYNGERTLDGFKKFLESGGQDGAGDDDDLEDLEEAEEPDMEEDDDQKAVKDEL
PvdQ acylase = P. aeruginosa PvdQ acylase inhibition; purified PvdQ acylase, fluorescence plate reader; inhibition, % at 10 µM; AID 488965; hit rate 0.063% among 340,000; in the data active = inhibition above about 30%, passing the limit was not always enough;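 also: 0% = vehicle neutral wells and 100% = reference inhibitor wells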
FN deposition inh = fibronectin deposition inhibition. inhibition, % at 12.6 µM. AID 743247. AH1F fibroblasts, Alexa488-fibronectin deposition fluorescence, overnight. hit rate 0.086% among 350,000;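 active = mean inhibition across replicates of 30% or more, regardless of how many single replicates reach that level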;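 also: positive control wells lacked labelled fibronectin entirely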
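Material: AH1F fibroblast monolayer depositing Alexa488-labelled fibronectin into matrix / Amount: 10000 AH1F cells per well / Signal: fluorescence 485/525 nm / Medium: DMEM, 2% serum / Compound: single dose, pinned / Incubation: 1 h cell adhesion before compound, then overnight fibronectin incubation / Reagent: Alexa488-FN, 24 nM final / Read-out: inhibition of fibronectin deposition signal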
* hit, by the source's call; . = not tested or not shown; [ ] = another dose, or the depositor's remark. Sampled rows, rich in hits. Any-hit rate of the full collection: about 2.2%.

SMILES	ERp5 block	Ecoli rRNA inh	Env fusion inh	PDI inh	PvdQ acylase	FN deposition inh
O=C(C[C@H]1C[C@H]2c3cc(NC(=O)CC4CC4)ccc3O[C@H]2[C@@H](CO)O1)NCc1ccc(-c2ccccc2)cc1	53*	-1	20[16.7 µM]	.	.	-7
CC(C)NC(=O)Nc1ccc2c(c1)C(=O)N([C@H](C)CO)C[C@@H](C)[C@H](CN(C)C(=O)Nc1ccc(C(F)(F)F)cc1)OCCCC[C@H](C)O2	-2	-2	75*[16.7 µM]	.	.	.
CS(=O)(=O)c1ccc(C(=O)OCC(=O)N2CCN(CCC3CCCCC3)CC2)cc1[N+](=O)[O-]	1	-14	29	91*	.	19
COc1cccc(NC(=O)C[C@@H]2CC[C@H]3[C@H](COc4ccc(NC(C)=O)cc4C(=O)N3C)O2)c1	0	-2	4[16.7 µM]	.	.	0
O=C(c1ccc(Cl)c(Cl)c1)N1CCC(=O)N(C(COCc2ccccc2)Cc2ccccc2)CC1 (configuration not stated)	3	-8	86*	3	1	0
O=C(CN1C(=O)C2CCCCC2C1=O)Nc1cccc([N+](=O)[O-])c1 (configuration not stated)	13	1	13	-4	7	-1
COc1ccc(S(=O)(=O)N(C)C[C@H]2Oc3ncc(/C=C/c4ccccc4)cc3C(=O)N([C@@H](C)CO)C[C@@H]2C)cc1	1	-6	33[16.7 µM]	.	.	-16
COc1ccc(Cl)cc1C(=O)OCC(=O)c1ccc[nH]1	-7	-16*	9	-1	-7	-7
COc1ccc2c(c1)-c1c(ssc1=S)C(C)(C)N2S(=O)(=O)c1ccc(C)cc1	.	.	72*	13	2	7
O=C(Nc1ccccc1)Nc1sccc1-c1nc2ccccc2s1	5	-21*	12	-3	-4	6
C[C@H](CO)N1C[C@H](C)[C@H](CN(C)S(=O)(=O)c2ccccc2)Oc2ccc(NC(=O)CCCCCC(=O)Nc3ccccc3N)cc2CC1=O	-1	0	57*[16.7 µM]	.	.	.
CCCNC(=O)/C(=C/c1cn(S(=O)(=O)N(C)C)c2ccccc12)NC(=O)c1ccc(OC)cc1	1	-26*	1	7	14	.
Cc1ccc(S(=O)(=O)N(CC(=O)NCCC2=CCCCC2)Cc2ccccc2F)cc1	.	.	.	9	-7	.
CCCC#Cc1ccc2c(c1)O[C@H](CN(C)C(=O)C1CC1)[C@H](C)CN([C@H](C)CO)S2(=O)=O	-2	-2	7[16.7 µM]	.	.	.
C[C@@H]1CN([C@@H](C)CO)S(=O)(=O)c2ccc(C#Cc3ccccc3)cc2O[C@H]1CN(C)S(C)(=O)=O	0	-6	0[16.7 µM]	.	.	.
Cc1noc(C)c1S(=O)(=O)Nc1ccc2c(c1)C(=O)N([C@H](C)CO)C[C@H](C)[C@@H](CN(C)Cc1ccc(C(F)(F)F)cc1)O2	-6	-7	13[16.7 µM]	.	.	-12
Cc1ccc(S(=O)(=O)Oc2ccccc2)cc1	4	3	-29	-4	-10	-5
Cc1[nH]n(-c2cccc3ccccc23)c(=O)c1/C=N/NC(=O)c1cccc([N+](=O)[O-])c1	.	.	59*	10	-7	1
COc1ccccc1C#Cc1ccc([C@H]2[C@H]3CN(C(=O)C4CCC4)CCCCN3[C@H]2CO)cc1	.	-8	.	.	.	17
Cc1cccc(NC(=O)c2c([N+](=O)[O-])c(C(C)(C)C)nn2C)c1	5	13	.	-12	-19	3
CC(C)Sc1nnc([C@H](Cc2c[nH]c3ccccc23)NC(=O)OC(C)(C)C)o1	.	.	1	44*	-13	-7
COc1ccc(S(=O)(=O)N[C@@H]2C=C[C@@H](CC(=O)N3CCN(c4ccccc4)CC3)O[C@@H]2CO)cc1	7	-5	0[16.7 µM]	.	.	.
Cc1cccn2c(=O)c(/C=C(\C#N)C(=O)NCc3ccco3)c(N3CCCCCC3)nc12	1	-30*	5	-4	.	0
O=C(N/N=C/C=C/c1ccccc1[N+](=O)[O-])c1cc(-c2ccccc2)n[nH]1	1	-34*	3	-5	-4	-7
CC(Nc1ccc(Cl)c(Cl)c1)C(=O)NN (configuration not stated)	1	-26*	-1	-1	-9	3
SMILES	ERp5 block	Ecoli rRNA inh	Env fusion inh	PDI inh	PvdQ acylase	FN deposition inh
CCc1nc2nc(C)cc(C)n2c1Nc1ccc(OC)cc1	2	3	8	.	.	2
COC(=O)C1=C(C)N(Cc2ccccc2)C(=NCCc2ccccn2)N[C@H]1c1cccc(C(F)(F)F)c1	8	-54	80*	2	2	-4
CN(C)S(=O)(=O)c1cccc(NC(=O)COc2ccccc2C(=O)NCc2ccccc2)c1	1	-34*	-2	-14	-14	.
C[C@H]1CCCCO[C@@H](CN(C)C(=O)c2ccncc2)[C@@H](C)CN([C@@H](C)CO)C(=O)c2cc(NS(=O)(=O)c3ccc(Cl)cc3)ccc2O1	-2	-1	8[16.7 µM]	.	.	-1
C=CCN=C1CCCc2c1[nH]c1ccc(C)cc21	6	-20	62*	-3	2	-4
N#Cc1cccc(-c2ccc3c(c2)[C@H]2[C@H](CCN2S(=O)(=O)c2ccccc2F)[C@H](CO)N3)c1	2	-27	.	.	.	-5
CCOC(=O)c1sc2nc(N3CCOCC3)c3c(c2c1N)CC(C)(C)N(C)C3	.	.	-14	12	-7	-5
Cc1nn(-c2nc3ccccc3[nH]2)c(=O)c2ccccc12	6	26	72*	9	-3	17
Cc1ccc(-c2ccc([C@H]3[C@@H](CO)N4CCCCN(S(=O)(=O)c5ccccc5C)C[C@@H]34)cc2)cc1	-7	6	.	.	.	.
CCOC(=O)C(NCc1ccc(F)cc1)(NC(=O)c1ccccc1)C(F)(F)F (configuration not stated)	.	.	-3	17	-15	0
Cc1ccc(C)c(N2CN(CCC3=CCCCC3)CNC2=S)c1	-4	-28*	4	14	18	-1
COC(=O)C[C@@H]1CC[C@@H]2[C@@H](COc3ccc(NC(=O)Nc4cc(C)cc(C)c4)cc3C(=O)N2C)O1	-1	-4	6[16.7 µM]	.	.	0
CC(=O)C1=C(C)N(Cc2ccccc2)C(=O)N[C@@H]1c1cccc(C(F)(F)F)c1	2	-21*	7	-3	-7	5
COc1ccc(CN(C)C[C@H]2OCCCC[C@H](C)Oc3ccc(NC(=O)Nc4ccc5c(c4)OCO5)cc3C(=O)N([C@@H](C)CO)C[C@H]2C)cc1	4	0	-22[16.7 µM]	.	.	3
O=C(c1cc(COc2ccc(F)cc2Cl)on1)N1CCc2ccccc2C1	-2	8	4	4	-10	-4
COc1ccc2c3c([nH]c2c1)[C@H](CO)N(S(=O)(=O)c1cn(C)cn1)CC31CCN(Cc2ccccc2Cl)CC1	.	-3	.	.	.	-3
O=[N+]([O-])c1ccc(O)c(/C=N/Nc2ccc(Cl)nn2)c1	.	.	82*	-4	11	.
CC1(C)CC(=O)C(C=NCC(N)=O)=C(O)C1	-6	-23*	.	4	0	.
CCCNC(=O)C[C@@H]1CC[C@H]2[C@@H](COC[C@@H](O)CN2C(=O)C2CCOCC2)O1	1	-1	.	.	.	-5
Cc1ccc(S(=O)(=O)N2[C@@H](c3ccc(F)cc3)C(C(=O)O)=CC[C@H]2c2cccc(C)c2)cc1	0	-25*	-8	-4	12	3
COc1ccc(NC(=O)CSc2ccc3ccccc3c2)cc1S(=O)(=O)N1CCCCC1	5	-1	56*	17	-4	-1
O=[N+]([O-])c1ccc(S(=O)Cc2ccccc2)c([N+](=O)[O-])c1 (configuration not stated)	4	15	-165	7	-3	37*
CCOC(=O)c1c(C)oc2ccc(O)c(CN(C)C)c12	.	.	.	-3	-17	.
